Calls of active or inactive are those of the source. The calls are words filed in the database; no cut-off is given here.
Legend:
J774 = test: Cytotoxicity against mouse J774 cells after 72 hrs by CellTiter-96 aqueous one solution cell proliferation assay; type: cell-based; settings: J774, 72 h
Summary of the method: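 Compounds from 10 µg/mL or 20 µM top concentration, 1:2 serial dilutions over 11 concentrations, 72 h at 37 °C, 5% CO2. MTS-type reagent added for 4 h, absorbance read at 490 nm. IC50 by nonlinear regression.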

Plasmodium falciparum [1] = test: Antimalarial activity against pyrimethamine/chloroquine-resistant Plasmodium falciparum W2 infected in human type A-positive erythrocytes after 48 hrs by [3H]-hypoxanthine incorporation assay; type: functional, cell-based
Summary of the method: (§1)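 Compound from 10.0 mM DMSO stock, diluted ≥1:400, then 11 concentrations in duplicate. Incubated at 37 °C under 90% N2/5% O2/5% CO2 for 48 h, then 3H-hypoxanthine added for 24 h more. CPM counted; EC50 by nonlinear regression.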

Plasmodium falciparum [2] = test: Antimalarial activity against mefloquine/chloroquine/atovaquone/pyrimethamine-resistant Plasmodium falciparum TM90-C2B infected in human type A-positive erythrocytes after 48 hrs by [3H]-hypoxanthine incorporation assay; type: functional, cell-based; summary of the method: as §1
[3] = Resistance index, ratio of EC50 for mefloquine/chloroquine/atovaquone/pyrimethamine-resistant Plasmodium falciparum TM90-C2B to EC50 for pyrimethamine/chloroquine-resistant Plasmodium falciparum W2; type: functional
Plasmodium berghei [4] = test: Antimalarial activity against Plasmodium berghei infected in human HepG2 cells after 44 hrs by luciferase assay; type: functional, cell-based; settings: HepG2, 44 h
Summary of the method: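 HepG2 cells, 75000 per well, in DMEM with 10% FBS at 37 °C, 5% CO2. 5000 Pb luciferase sporozoites from dissected mosquito salivary glands added per well for 3 h, then washed three times with PBS. Serially diluted compound added in triplicate, 44 h at 37 °C. Cells lysed, luciferase substrate added, luminescence read.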

Plasmodium berghei [5] = test: animal or person; settings: in Mus musculus, po, read-out: INH
Plasmodium berghei [6] = test: Antimalarial activity against blood stage form of GFP transfected Plasmodium berghei infected in mouse assessed as mouse survival day at 10 mg/kg, po administered on day 3, 4, 5 post infection by Thompson test; type: functional
Plasmodium berghei [7] = test: Antimalarial activity against blood stage form of GFP transfected Plasmodium berghei infected in mouse assessed as protection against parasitemia at 10 mg/kg, po administered on day 3, 4, 5 post infection measured on day 30 by Thompson test; type: functional, organism-based
Summary of the method: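 Modified Thompson model: mice inoculated ip with 2×10^6 P. berghei (GFP)-infected red blood cells, parasitemia near 1% by day 3. […] Animals followed for 30 days; survival to day 30 with parasitemia below 1% counted as cure.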

Plasmodium berghei [8] = test: animal or person; settings: in Mus musculus, po, read-out: INH; remark: listed apart in the source
[9] = Aqueous solubility of compound at pH 6.5; type: physicochemical
Plasmodium berghei [10] = test: Antimalarial activity against liver stage form of luciferase transfected Plasmodium berghei sporozoites infected in mouse assessed as inhibition of parasitemia at 50 mg/kg administered via oral gavage 1 hr post infection measured on day 9 by bioluminescence method relative to control; type: functional

| Structure (SMILES) | EC50 (J774) [nM] | EC50 (Plasmodium falciparum [1]) [nM] | EC50 (Plasmodium falciparum [2]) [nM] | Ratio EC50 [3] | EC50 (Plasmodium berghei [4]) [nM] | inhibition in vivo at 50 mg/kg (Plasmodium berghei [5]) [%] | Survival (Plasmodium berghei [6]) | Activity (Plasmodium berghei [7]) | inhibition in vivo at 10 mg/kg (Plasmodium berghei [8]) [%] | solubility [9] [µM] | inhibition in vivo at 50 mg/kg (Plasmodium berghei [10]) [%] |
| --- | --- | --- | --- | --- | --- | --- | --- | --- | --- | --- | --- |
| CCN(CC)CCCC(C)Nc1ccnc2cc(Cl)ccc12 (centres undefined) [CHLOROQUINE] | 47200 |  |  |  |  |  |  |  |  |  |  |
| Cc1[nH]c2cc(CN3CCN(c4ccc(C(F)(F)F)cc4)CC3)ccc2c(=O)c1Br | > 20000 | 120 | 95 | 0.8 |  |  |  |  |  |  |  |
| COC(=O)c1c[nH]c2cc(N3CCN(c4ccccc4)CC3)c(OC)cc2c1=O | 17000 | 37 | 800 |  |  |  |  |  |  |  |  |
| COC(=O)c1c[nH]c2cc(CN3CCN(Cc4ccccc4)CC3)c(OC)cc2c1=O | > 20000 | 5.5 | > 2000 |  | 9.3 | 19.3 |  |  |  |  |  |
| COC(=O)c1c[nH]c2ccc(CN3CCN(c4ccccc4)CC3)cc2c1=O | > 20000 | 150 | > 2000 |  | 91 |  |  |  |  |  |  |
| COC(=O)c1c[nH]c2cc(CN3CCN(c4ccc(F)cc4)CC3)c(OC)cc2c1=O | > 20000 | 1.8 | 220 |  | 32 | 56.9 |  |  |  |  |  |
| O=c1c(Br)c[nH]c2cc(CN3CCN(c4ccc(F)cc4)CC3)ccc12 | > 20000 | 810 | > 2000 |  | 0.86 |  | <=13 day | inactive | 33 |  |  |
| COC(=O)c1c[nH]c2cc(N3CCN(c4ccccc4)CC3)ccc2c1=O | > 20000 | 4.5 | 250 |  | 74 |  |  |  |  | < 20 |  |
| COc1cc2c(=O)c(Br)c(C)[nH]c2cc1CN1CCN(c2ccc(C(F)(F)F)cc2)CC1 | > 20000 | 130 | > 2000 |  |  |  |  |  |  |  |  |
| COC(=O)c1c[nH]c2cc(CN3CCN(c4ccc(C(F)(F)F)cc4)CC3)c(C)cc2c1=O | > 20000 | 0.066 | 100 |  |  |  |  |  |  |  |  |
| COC(=O)c1c[nH]c2cc(N3CCN(Cc4ccccc4)CC3)c(OC)cc2c1=O | 12000 | 64 | 200 |  |  |  |  |  |  |  |  |
| COc1cc(NC(C)CCCN)c2ncccc2c1 (centres undefined) [PRIMAQUINE] |  |  |  |  |  |  |  |  |  |  | > 99 |
| COC(=O)c1c[nH]c2cc(CN3CCN(Cc4ccc(OC)cc4)CC3)c(C)cc2c1=O | > 20000 | 2.4 | 1000 |  |  |  |  |  |  |  |  |
| O=C1C(O)=C([C@H]2CC[C@H](c3ccc(Cl)cc3)CC2)C(=O)c2ccccc21 [ATOVAQUONE] | 28000 |  |  |  |  |  |  | Active |  |  |  |
| COC(=O)c1c[nH]c2cc(CN3CCN(c4ccc(OC)cc4)CC3)c(C)cc2c1=O | > 20000 | 0.57 | 180 |  | 4.1 |  |  |  |  |  |  |
| COC(=O)c1c[nH]c2ccc(CN3CCN(c4ccc(C(F)(F)F)cc4)CC3)cc2c1=O | > 20000 | 45 | > 2000 |  | 85 |  |  |  |  |  |  |
| COC(=O)c1c[nH]c2cc(CCN3CCN(Cc4ccccc4)CC3)ccc2c1=O | > 20000 | 120 | > 2000 |  | 160 |  |  |  |  | ≥ 80 |  |
| O=c1c(Cl)c[nH]c2cc(CN3CCN(c4ccc(F)cc4)CC3)ccc12 | > 20000 | 1100 | > 2000 |  |  | 71.9 |  |  |  |  |  |
| COC(=O)c1c[nH]c2cc(CN3CCN(Cc4ccccc4)CC3)ccc2c1=O | 10000 | 1.4 | 150 |  | 44 | 12.3 |  |  |  | ≥ 80 |  |
| COC(=O)c1c[nH]c2cc(N3CCN(Cc4ccccc4)CC3)ccc2c1=O | > 20000 | 16 | 860 |  | 85 |  |  |  |  |  |  |
| COC(=O)c1c[nH]c2cc(CN3CCN(c4ccccc4)CC3)c(OC)cc2c1=O | > 20000 | 1.6 | 490 |  | 110 | 82.4 |  |  |  |  |  |
| COC(=O)c1c[nH]c2cc(N3CCN(c4ccc(OC)cc4)CC3)c(OC)cc2c1=O | > 20000 | 43 | 2000 | 47 | > 100 |  |  |  |  |  |  |
| C[C@H]1[C@@H](O)O[C@@H]2O[C@@]3(C)CC[C@H]4[C@H](C)CC[C@@H]1[C@@]24OO3 [ARTENIMOL] | 1500 |  |  |  |  |  |  |  |  |  |  |

| Structure (SMILES) | EC50 (J774) [nM] | EC50 (Plasmodium falciparum [1]) [nM] | EC50 (Plasmodium falciparum [2]) [nM] | Ratio EC50 [3] | EC50 (Plasmodium berghei [4]) [nM] | inhibition in vivo at 50 mg/kg (Plasmodium berghei [5]) [%] | Survival (Plasmodium berghei [6]) | Activity (Plasmodium berghei [7]) | inhibition in vivo at 10 mg/kg (Plasmodium berghei [8]) [%] | solubility [9] [µM] | inhibition in vivo at 50 mg/kg (Plasmodium berghei [10]) [%] |
| --- | --- | --- | --- | --- | --- | --- | --- | --- | --- | --- | --- |
| COC(=O)c1c[nH]c2ccc(CN3CCN(c4ccc(F)cc4)CC3)cc2c1=O | > 20000 | 110 | > 2000 |  |  |  |  |  |  |  |  |
| COC(=O)c1c[nH]c2cc(CN3CCN(c4ccc(C(F)(F)F)cc4)CC3)c(OC)cc2c1=O | > 20000 | 6.4 | 210 |  | 9.6 |  |  |  |  |  |  |
| COC(=O)c1c[nH]c2cc(CCN3CCN(Cc4ccc(OC)cc4)CC3)ccc2c1=O | > 20000 | 12 |  |  |  |  |  |  |  | ≥ 80 |  |
| COC(=O)c1c[nH]c2cc(CN3CCN(c4ccccc4)CC3)c(C)cc2c1=O | 12000 | 0.44 | 150 |  | 6.9 |  |  | inactive |  |  |  |
| COC(=O)c1c[nH]c2cc(CN3CCN(c4ccc(OC)cc4)CC3)c(OC)cc2c1=O | 16000 | 3.4 | 860 |  | 10 | 70.6 |  |  |  |  |  |
| COC(=O)c1c[nH]c2ccc(CN3CCN(c4ccc(OC)cc4)CC3)cc2c1=O | > 20000 | 160 | > 2000 |  | > 100 |  |  |  |  |  |  |
| COC(=O)c1c[nH]c2cc(CN3CCN(c4ccc(F)cc4)CC3)c(C)cc2c1=O | 16000 | 0.84 | 350 |  | 2.6 |  | <=21 day |  |  |  |  |
| Cc1[nH]c2cc(CN3CCN(c4ccc(F)cc4)CC3)ccc2c(=O)c1Br | > 20000 |  | 26 |  |  |  | <=13 day | inactive |  |  |  |
| Cc1cc(=O)c2ccc(CN3CCN(c4ccc(F)cc4)CC3)cc2[nH]1 | > 20000 | 1200 | 1500 | 1.2 |  |  |  |  |  |  |  |
| COC(=O)c1c[nH]c2cc(N3CCN(Cc4ccc(OC)cc4)CC3)ccc2c1=O |  | 20 | 1300 | 65 |  |  |  |  |  |  |  |
| Cc1[nH]c2cc(CN3CCN(c4ccc(C(F)(F)F)cc4)CC3)ccc2c(=O)c1Cl | > 20000 | 140 | 1500 | 11 |  |  |  |  |  |  |  |
| COC(=O)c1c[nH]c2cc(CN3CCN(Cc4ccc(OC)cc4)CC3)c(OC)cc2c1=O | > 20000 | 10 | > 2000 |  | 52 | 24.6 |  |  |  |  |  |
| COC(=O)c1c[nH]c2cc(N3CCN(c4ccc(OC)cc4)CC3)ccc2c1=O | > 20000 | 7.8 | 150 | 20 |  |  |  |  |  |  |  |
| COC(=O)c1c[nH]c2cc(CN3CCN(c4ccc(C(F)(F)F)cc4)CC3)ccc2c1=O | 11000 | 0.32 | 120 |  | 16 |  | <=21 day | inactive |  |  |  |
| COC(=O)c1c[nH]c2cc(N3CCN(c4ccccc4)CC3)c(C)cc2c1=O | 17000 | 46 | 1100 |  |  | 31.6 |  |  |  |  |  |
| COC(=O)c1c[nH]c2cc(CN3CCN(Cc4ccccc4)CC3)c(C)cc2c1=O | > 20000 | 1.5 | 890 |  | 9.5 | 24.6 |  |  |  |  |  |
| COC(=O)c1c[nH]c2cc(CN3CCN(c4ccc(OC)cc4)CC3)ccc2c1=O |  | 3.6 | 220 |  | 0.12 | 39.2 |  |  |  |  |  |
| COC(=O)c1c[nH]c2cc(N3CCN(Cc4ccccc4)CC3)c(C)cc2c1=O | > 20000 | 13 | 980 | 75 | > 100 |  |  |  |  |  |  |
| Cc1[nH]c2cc(CN3CCN(c4ccc(F)cc4)CC3)ccc2c(=O)c1Cl | > 20000 | 39 | 52 |  |  |  | <=13 day | inactive | 11 |  |  |
| COC(=O)c1c[nH]c2cc(CCN3CCN(c4ccccc4)CC3)ccc2c1=O | > 20000 | 25 | 1500 | 60 |  |  |  |  |  | ≥ 80 |  |
| COC(=O)c1c[nH]c2cc(CN3CCN(c4ccc(F)cc4)CC3)ccc2c1=O | 2000 | 1.8 | 130 |  | 1.1 |  | <=21 day | inactive |  |  |  |
| COC(=O)c1c[nH]c2cc(CN3CCN(Cc4ccc5c(c4)OCO5)CC3)ccc2c1=O | > 20000 | 160 | > 2000 |  |  |  |  |  |  |  |  |

Reference: ChEMBL document CHEMBL4052822, “Design and Synthesis of Orally Bioavailable Piperazine Substituted 4(1H)-Quinolones with Potent Antimalarial Activity: Structure-Activity and Structure-Property Relationship Studies” (J Med Chem, 2018)
